Experimental data reported in publication PMC4047138 (Pharmacological research : the official journal of the …, 2013).
“Also recorded” adds a separate entry of the source.

Experiments:
[1] = target: T1, hV2R[L^83Q] (Homo sapiens, UniProt P30518, L83Q); experiment: hV2R[L^83Q] pharmacoperone assay; type: cell-based; conditions: for LOPAC Screen Average % Response +/- Std Dev: single concentration of 6 μM (0.4% DMSO), SR121463 as positive control, -Dox
[2] = system: hV2R[L^83Q] cells in the presence of doxycycline; experiment: counter screen: same hV2R[L^83Q] HeLa cells incubated with doxycycline 36 hours; type: cell-based; conditions: Homo sapiens, read-out: EC50 (μM) +Dox
Procedure, shortened: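 HeLa line expressing hV2R[L83Q] under a tetracycline-regulated (TET-off) transactivator. Cells are pretreated with compound, challenged with an EC100 dose of vasopressin, lysed, and cAMP is read by cAMP-Glo luminescence. […] The −Dox run expresses the mutant. The +Dox counter screen adds doxycycline 36 hours before assay, shutting off mutant expression.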

[3] = target: T1, hV2R[L^83Q]; conditions: pre-treatment with 100 nM, absence of Dox, 384-well; cited from earlier work
[4] = system: GnRHR[E^90K]; conditions: mouse, in vivo; cited from earlier work

SMILES | LOPAC Screen Average % Response +/- Std Dev [1] | EC50 [2] [µM] | also measured
CCOc1ccc2c(c1)C1(CCC(OCCN3CCOCC3)CC1)C(=O)N2S(=O)(=O)c1ccc(C(=O)NC(C)(C)C)cc1OC (stereo not shown) [SR121463] | – | – | signal-to-background ratio (S/B) ([1]; -Dox assay, n=4): ~7; cAMP response to vasopressin challenge after pharmacoperone pre-treatment [3]: robust cAMP response
O=C1c2c(O)ccc(O)c2C(=O)c2c(NCCNCCO)ccc(NCCNCCO)c21 [Mitoxantrone] | – | > 25 | –
Cc1cc(C)cc(-c2[nH]c3ccc(C(C)(C)C(=O)N4CC5CCC4CC5)cc3c2[C@H](C)CNCCc2ccncc2)c1 [IN3, (2S)-2-[5-[2-(2-azabicyclo[2.2.2]oct-2-yl)-1,1-dimethyl-2-oxoethyl]-2-(3,5-dimethylphenyl)-1H-indol-3-yl]-N-(2-pyridin-4-ylethyl)propan-1-amine] | – | – | testis weight / size [4]: increased testis size; also recorded: markedly increased

The next lines start with results.

LOPAC Screen Average % Response +/- Std Dev [1] | SMILES | EC50 [2] [µM] | also measured
104+/−0% | C=C[C@@]1(C)CC(=O)[C@]2(O)[C@@]3(C)[C@@H](O)CCC(C)(C)[C@@H]3[C@H](O)[C@H](OC(C)=O)[C@@]2(C)O1 [Forskolin] | 0.59 | –
74+/−2% | Cc1ccccc1N1CCN(S(=O)(=O)C[C@]23CC[C@H](C[C@@H]2NC(=O)[C@@H](N)CCS(C)(=O)=O)C3(C)C)CC1 [L-368,899] | – | –
